What was measured:
Conditions in all cases: stereoisomer not certain
UniProt Q7TRW1 = molecular target: T1, UniProt Q7TRW1
T1 sequence (whole entry): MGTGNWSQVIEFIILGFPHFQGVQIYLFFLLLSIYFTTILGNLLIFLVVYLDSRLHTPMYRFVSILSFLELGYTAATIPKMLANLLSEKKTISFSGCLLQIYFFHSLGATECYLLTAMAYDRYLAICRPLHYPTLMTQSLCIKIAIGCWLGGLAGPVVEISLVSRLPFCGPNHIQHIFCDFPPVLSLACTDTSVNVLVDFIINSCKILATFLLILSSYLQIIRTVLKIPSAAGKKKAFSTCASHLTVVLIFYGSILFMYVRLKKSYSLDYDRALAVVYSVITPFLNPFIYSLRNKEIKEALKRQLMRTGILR
Procedure, shortened: (§1)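 Values were gathered from published papers (main text and supplementary material), with extra details requested from the original authors when needed, and checked for typos and inconsistencies. Each receptor–molecule pair is called responsive (active) if the original authors judged the measured signal statistically different from baseline, and non-responsive (inactive) otherwise. Assay methods varied by source, often transient mammalian cell-line luciferase assays. Recorded details include cell line, G-protein, co-transfected protein and tags.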

UniProt Q7TRX0 = molecular target: T2, UniProt Q7TRX0
T2 sequence (whole entry): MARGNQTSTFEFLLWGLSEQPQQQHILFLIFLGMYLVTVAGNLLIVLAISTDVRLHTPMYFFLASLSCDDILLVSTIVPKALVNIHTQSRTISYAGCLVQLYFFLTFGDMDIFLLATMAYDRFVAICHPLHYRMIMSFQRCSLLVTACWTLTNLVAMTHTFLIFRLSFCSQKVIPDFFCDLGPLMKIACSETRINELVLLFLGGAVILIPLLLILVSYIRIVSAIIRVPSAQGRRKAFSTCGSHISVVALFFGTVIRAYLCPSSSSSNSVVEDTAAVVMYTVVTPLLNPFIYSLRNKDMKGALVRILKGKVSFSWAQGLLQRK
Procedure, shortened: as §1

UniProt Q7TRX1 = molecular target: UniProt Q7TRX1
Procedure, shortened: as §1

UniProt Q8VEU7 = molecular target: T3, UniProt Q8VEU7
T3 sequence (whole entry): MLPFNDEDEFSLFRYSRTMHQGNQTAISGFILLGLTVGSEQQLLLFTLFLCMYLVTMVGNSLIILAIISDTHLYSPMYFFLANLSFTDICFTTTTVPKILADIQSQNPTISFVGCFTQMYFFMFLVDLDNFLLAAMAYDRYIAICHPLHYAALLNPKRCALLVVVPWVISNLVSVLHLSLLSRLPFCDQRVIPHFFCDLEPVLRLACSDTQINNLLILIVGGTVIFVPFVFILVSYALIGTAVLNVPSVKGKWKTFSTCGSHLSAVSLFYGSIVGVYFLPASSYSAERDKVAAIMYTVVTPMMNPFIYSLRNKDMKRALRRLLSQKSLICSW
Procedure, shortened: as §1

UniProt Q8VF05 = molecular target: T4, UniProt Q8VF05
T4 sequence (whole entry): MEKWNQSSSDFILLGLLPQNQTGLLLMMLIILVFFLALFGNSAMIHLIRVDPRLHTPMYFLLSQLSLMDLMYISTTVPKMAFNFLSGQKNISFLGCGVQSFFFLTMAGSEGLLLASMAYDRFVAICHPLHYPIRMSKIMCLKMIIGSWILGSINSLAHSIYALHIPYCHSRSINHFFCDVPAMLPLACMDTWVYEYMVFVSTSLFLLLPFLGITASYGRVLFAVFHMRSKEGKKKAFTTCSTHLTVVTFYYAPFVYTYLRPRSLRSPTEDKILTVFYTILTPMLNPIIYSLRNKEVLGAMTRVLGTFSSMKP
Procedure, shortened: as §1

UniProt Q8VF24 = molecular target: T5, UniProt Q8VF24
T5 sequence (whole entry): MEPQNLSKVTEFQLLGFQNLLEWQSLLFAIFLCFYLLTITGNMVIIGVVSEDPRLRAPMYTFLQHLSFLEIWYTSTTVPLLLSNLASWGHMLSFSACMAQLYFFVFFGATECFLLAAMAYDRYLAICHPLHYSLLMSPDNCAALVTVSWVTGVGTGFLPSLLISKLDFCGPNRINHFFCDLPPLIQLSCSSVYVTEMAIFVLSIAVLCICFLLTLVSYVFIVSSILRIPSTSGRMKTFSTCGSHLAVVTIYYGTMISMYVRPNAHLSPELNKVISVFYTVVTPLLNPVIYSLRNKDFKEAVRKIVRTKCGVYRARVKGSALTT
Procedure, shortened: as §1

UniProt Q8VF43 = molecular target: T6, UniProt Q8VF43
T6 sequence (whole entry): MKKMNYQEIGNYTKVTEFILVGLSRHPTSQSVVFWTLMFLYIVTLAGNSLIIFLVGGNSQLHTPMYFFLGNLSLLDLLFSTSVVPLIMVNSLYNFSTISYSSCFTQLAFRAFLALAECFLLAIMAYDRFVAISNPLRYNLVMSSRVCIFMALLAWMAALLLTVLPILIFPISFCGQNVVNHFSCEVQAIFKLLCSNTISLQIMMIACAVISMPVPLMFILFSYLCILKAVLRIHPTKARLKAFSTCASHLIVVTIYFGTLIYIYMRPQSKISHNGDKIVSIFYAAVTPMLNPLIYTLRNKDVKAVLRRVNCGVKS
Procedure, shortened: as §1

UniProt Q8VF44 = molecular target: T7, UniProt Q8VF44
T7 sequence (whole entry): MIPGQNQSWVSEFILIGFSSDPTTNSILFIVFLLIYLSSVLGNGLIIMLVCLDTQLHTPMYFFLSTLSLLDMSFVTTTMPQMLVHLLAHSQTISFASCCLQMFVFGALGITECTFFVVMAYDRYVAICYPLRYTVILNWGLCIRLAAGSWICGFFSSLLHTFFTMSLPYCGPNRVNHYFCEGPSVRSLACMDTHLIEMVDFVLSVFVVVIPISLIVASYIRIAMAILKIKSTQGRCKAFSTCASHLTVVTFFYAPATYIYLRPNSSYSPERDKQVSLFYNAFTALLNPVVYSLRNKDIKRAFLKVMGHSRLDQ
Procedure, shortened: as §1

UniProt Q8VF52 = molecular target: T8, UniProt Q8VF52
T8 sequence (whole entry): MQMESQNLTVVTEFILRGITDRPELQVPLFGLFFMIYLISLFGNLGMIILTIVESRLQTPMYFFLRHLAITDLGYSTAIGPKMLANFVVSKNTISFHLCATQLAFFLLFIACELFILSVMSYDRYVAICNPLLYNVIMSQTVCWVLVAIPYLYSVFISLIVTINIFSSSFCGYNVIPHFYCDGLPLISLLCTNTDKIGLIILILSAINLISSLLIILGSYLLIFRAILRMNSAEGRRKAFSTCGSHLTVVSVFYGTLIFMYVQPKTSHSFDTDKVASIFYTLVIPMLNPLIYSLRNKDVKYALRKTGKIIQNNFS
Procedure, shortened: as §1

UniProt Q8VFG6 = molecular target: T9, UniProt Q8VFG6
T9 sequence (whole entry): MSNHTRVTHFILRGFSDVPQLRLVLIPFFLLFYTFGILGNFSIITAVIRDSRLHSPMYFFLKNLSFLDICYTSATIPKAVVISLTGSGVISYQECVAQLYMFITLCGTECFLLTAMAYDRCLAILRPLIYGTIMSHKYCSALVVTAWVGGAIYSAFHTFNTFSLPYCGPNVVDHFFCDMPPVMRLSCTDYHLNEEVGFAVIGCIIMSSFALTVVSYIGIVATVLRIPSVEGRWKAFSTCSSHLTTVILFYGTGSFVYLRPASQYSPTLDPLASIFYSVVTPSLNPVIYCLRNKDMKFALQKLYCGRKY
Procedure, shortened: as §1

UniProt Q8VFM8 = molecular target: T10, UniProt Q8VFM8
T10 sequence (whole entry): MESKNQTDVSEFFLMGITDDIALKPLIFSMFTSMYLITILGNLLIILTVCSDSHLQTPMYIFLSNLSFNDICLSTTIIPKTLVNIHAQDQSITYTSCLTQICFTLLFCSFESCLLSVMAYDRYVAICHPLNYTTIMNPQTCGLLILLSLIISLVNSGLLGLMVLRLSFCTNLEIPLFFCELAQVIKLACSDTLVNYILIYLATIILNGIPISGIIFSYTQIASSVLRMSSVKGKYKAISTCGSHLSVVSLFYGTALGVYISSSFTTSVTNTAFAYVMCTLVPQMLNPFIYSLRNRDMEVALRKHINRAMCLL
Procedure, shortened: as §1

UniProt Q7TRR8 = molecular target: T11, UniProt Q7TRR8
T11 sequence (whole entry): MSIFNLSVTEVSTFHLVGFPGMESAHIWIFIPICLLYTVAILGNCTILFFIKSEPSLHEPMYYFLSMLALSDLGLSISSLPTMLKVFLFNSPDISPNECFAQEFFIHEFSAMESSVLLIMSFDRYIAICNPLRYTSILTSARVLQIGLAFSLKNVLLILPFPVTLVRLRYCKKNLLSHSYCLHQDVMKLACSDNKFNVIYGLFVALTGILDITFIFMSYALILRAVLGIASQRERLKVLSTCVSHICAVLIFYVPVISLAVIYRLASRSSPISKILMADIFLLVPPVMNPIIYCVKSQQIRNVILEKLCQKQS
Procedure, shortened: as §1

UniProt Q8VF06 = molecular target: UniProt Q8VF06
Procedure, shortened: as §1

UniProt Q7TS17 = molecular target: UniProt Q7TS17
Procedure, shortened: as §1

UniProt Q7TS37 = molecular target: UniProt Q7TS37
Procedure, shortened: as §1

UniProt Q7TS40 = molecular target: UniProt Q7TS40
Procedure, shortened: as §1

UniProt Q8VF73 = molecular target: UniProt Q8VF73
Procedure, shortened: as §1

UniProt Q8VFB8 = molecular target: UniProt Q8VFB8
Procedure, shortened: as §1

Measured: odorant receptor agonist call

Chain of UniProt Q8VF06 (Q8VF06 as listed by the source): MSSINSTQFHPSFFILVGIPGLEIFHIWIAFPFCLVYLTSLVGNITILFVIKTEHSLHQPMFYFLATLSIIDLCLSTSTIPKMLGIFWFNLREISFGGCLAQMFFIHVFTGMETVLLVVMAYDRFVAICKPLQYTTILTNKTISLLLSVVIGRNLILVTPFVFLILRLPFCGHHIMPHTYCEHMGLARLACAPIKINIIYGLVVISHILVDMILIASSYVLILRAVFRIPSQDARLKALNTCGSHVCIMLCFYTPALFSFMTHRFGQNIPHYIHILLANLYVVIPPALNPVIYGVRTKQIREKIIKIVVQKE
Chain of UniProt Q8VF73 (Q8VF73 as listed by the source): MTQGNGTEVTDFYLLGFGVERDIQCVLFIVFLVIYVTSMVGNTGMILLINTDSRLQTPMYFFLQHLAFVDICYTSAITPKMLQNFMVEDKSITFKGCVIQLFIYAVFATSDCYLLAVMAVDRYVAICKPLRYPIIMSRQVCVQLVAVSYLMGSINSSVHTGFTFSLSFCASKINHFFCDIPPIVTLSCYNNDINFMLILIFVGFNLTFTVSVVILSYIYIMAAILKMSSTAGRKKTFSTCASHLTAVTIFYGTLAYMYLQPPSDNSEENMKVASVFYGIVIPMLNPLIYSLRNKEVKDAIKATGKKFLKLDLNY
Chain of UniProt Q8VFB8 (Q8VFB8 as listed by the source): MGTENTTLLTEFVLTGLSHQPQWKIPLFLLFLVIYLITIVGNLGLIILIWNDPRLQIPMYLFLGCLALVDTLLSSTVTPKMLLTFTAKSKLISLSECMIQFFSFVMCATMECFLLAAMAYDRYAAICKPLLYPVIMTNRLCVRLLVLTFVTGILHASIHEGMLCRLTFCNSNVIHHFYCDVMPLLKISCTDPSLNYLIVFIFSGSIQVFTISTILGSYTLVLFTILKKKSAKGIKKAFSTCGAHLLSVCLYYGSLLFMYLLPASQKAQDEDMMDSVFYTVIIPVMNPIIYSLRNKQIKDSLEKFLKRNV
Chain of UniProt Q7TRX1 (Q7TRX1 as listed by the source): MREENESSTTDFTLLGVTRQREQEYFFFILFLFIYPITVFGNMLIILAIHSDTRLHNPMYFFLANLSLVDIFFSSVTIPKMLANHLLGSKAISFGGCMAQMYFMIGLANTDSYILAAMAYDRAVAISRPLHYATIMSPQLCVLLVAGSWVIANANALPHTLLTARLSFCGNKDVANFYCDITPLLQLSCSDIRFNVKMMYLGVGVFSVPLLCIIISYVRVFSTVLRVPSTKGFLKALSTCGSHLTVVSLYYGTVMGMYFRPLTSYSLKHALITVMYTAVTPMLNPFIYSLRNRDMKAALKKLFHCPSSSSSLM
Chain of UniProt Q7TS37 (Q7TS37 as listed by the source): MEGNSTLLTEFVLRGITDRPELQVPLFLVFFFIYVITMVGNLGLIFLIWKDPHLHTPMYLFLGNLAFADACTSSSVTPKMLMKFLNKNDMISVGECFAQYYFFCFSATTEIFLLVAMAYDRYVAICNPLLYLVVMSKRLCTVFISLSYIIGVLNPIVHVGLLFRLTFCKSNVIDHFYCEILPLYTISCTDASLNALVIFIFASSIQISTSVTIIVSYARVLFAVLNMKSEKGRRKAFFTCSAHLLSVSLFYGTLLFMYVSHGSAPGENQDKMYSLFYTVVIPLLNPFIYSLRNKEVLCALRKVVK
Chain of UniProt Q7TS17 (Q7TS17 as listed by the source): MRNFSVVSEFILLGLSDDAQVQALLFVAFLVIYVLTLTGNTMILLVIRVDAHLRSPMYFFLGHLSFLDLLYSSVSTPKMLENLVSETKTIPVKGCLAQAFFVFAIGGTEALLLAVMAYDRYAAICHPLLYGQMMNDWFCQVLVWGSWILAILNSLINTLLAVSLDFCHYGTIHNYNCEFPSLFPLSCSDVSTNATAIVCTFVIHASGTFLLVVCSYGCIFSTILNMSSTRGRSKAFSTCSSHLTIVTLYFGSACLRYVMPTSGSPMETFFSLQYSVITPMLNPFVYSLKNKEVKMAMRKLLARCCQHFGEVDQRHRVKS
Chain of UniProt Q7TS40 (Q7TS40 as listed by the source): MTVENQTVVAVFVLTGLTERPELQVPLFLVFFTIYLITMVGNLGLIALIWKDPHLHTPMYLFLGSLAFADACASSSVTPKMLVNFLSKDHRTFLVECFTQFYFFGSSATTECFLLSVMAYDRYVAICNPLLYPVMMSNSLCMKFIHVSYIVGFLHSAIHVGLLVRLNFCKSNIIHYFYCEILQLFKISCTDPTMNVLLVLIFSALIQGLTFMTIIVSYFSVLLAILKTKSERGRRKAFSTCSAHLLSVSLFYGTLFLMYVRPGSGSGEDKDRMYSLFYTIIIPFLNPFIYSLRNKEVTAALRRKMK

CC(C)=CCCC(C)CCO (stereo not given)
active: UniProt Q7TRX1
not listed: UniProt Q7TRR8 | UniProt Q8VF06 | UniProt Q7TS17 | UniProt Q7TS37 | UniProt Q7TS40 | UniProt Q8VF73 | UniProt Q8VFB8
inactive: all other assays above

CCCCCCO
not listed: UniProt Q7TRX1 | UniProt Q7TS17 | UniProt Q7TS37 | UniProt Q7TS40 | UniProt Q8VF73 | UniProt Q8VFB8
inactive: all other assays above

O=C(O)CCCBr
inactive: UniProt Q7TRR8

CCCCCCOC(C)=O
inactive: UniProt Q7TRW1 | UniProt Q7TRX0 | UniProt Q8VEU7 | UniProt Q8VF05 | UniProt Q8VF24 | UniProt Q8VF43 | UniProt Q8VF44 | UniProt Q8VF52 | UniProt Q8VFG6 | UniProt Q8VFM8

CCCCCCCCO
not listed: UniProt Q7TRX1 | UniProt Q7TS17 | UniProt Q7TS37 | UniProt Q7TS40 | UniProt Q8VF73 | UniProt Q8VFB8
inactive: all other assays above

O=C([O-])CCCCCCCC(=O)[O-].[H+].[H+]
inactive: UniProt Q7TRR8 | UniProt Q7TRX0 | UniProt Q8VF06 | UniProt Q8VF43 | UniProt Q8VF52 | UniProt Q8VFM8

CCCCCCCO
active: UniProt Q8VF05
not listed: UniProt Q7TRX1 | UniProt Q7TS17 | UniProt Q7TS37 | UniProt Q7TS40 | UniProt Q8VF73 | UniProt Q8VFB8
inactive: all other assays above

O=C1CCOc2ccccc21
active: UniProt Q7TS17 | UniProt Q7TS37 | UniProt Q8VF05 | UniProt Q8VF52 | UniProt Q8VF73 | UniProt Q8VFB8 | UniProt Q8VFG6
not listed: UniProt Q7TRX1 | UniProt Q7TRR8 | UniProt Q8VF06
inactive: all other assays above

CCCCCCCC(=O)[O-].[H+]
inactive: UniProt Q7TRR8 | UniProt Q7TRW1 | UniProt Q8VEU7 | UniProt Q8VF05 | UniProt Q8VF24 | UniProt Q8VF44 | UniProt Q8VF52 | UniProt Q8VFG6
active: UniProt Q8VF06

O=C(O)CCCCBr
inactive: UniProt Q7TRR8

O=C(O)CCCCCC(=O)O
inactive: UniProt Q7TRR8

From the M2OR odorant receptor database
